# Data: PubChem BioAssay
# Calls of active or inactive are those of the source.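 Rule for the calls, unless noted: active = viability at or under a set limit in both replicates, limit being median viability minus 3 SD (cut at about 48% in these data, passing the limit was not always enough); inconclusive = at or under the limit in just one replicate; inactive = at or above the limit in both replicates.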
# How the values were obtained:
# [1] = Her2 expression decrease, cell viability multiplex – SKBR3 breast tumor cells, AlphaScreen, ATP viability, primary screen (AID 461;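 active = Her2 level under about 52% in both replicate screens, with viability over 70% of control, limit read from the data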;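 for Her2 level: lower value means less Her2 protein in the cells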;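 for viability: percent of carrier control wells set as 100% viability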); conditions: SKBR3 Her2 protein level, 18-24 h, measured here: SKBR3 viability, ATP luminescence, at 10 µM
# [2] = biological target: Receptor tyrosine-protein kinase erbB-2 (Homo sapiens) (UniProt P04626); experiment: as above; conditions: 18-24 h, at 10 µM, stronger effect = lower value
# Receptor tyrosine-protein kinase erbB-2 (Homo sapiens), sequence (P04626 whole entry, looked up): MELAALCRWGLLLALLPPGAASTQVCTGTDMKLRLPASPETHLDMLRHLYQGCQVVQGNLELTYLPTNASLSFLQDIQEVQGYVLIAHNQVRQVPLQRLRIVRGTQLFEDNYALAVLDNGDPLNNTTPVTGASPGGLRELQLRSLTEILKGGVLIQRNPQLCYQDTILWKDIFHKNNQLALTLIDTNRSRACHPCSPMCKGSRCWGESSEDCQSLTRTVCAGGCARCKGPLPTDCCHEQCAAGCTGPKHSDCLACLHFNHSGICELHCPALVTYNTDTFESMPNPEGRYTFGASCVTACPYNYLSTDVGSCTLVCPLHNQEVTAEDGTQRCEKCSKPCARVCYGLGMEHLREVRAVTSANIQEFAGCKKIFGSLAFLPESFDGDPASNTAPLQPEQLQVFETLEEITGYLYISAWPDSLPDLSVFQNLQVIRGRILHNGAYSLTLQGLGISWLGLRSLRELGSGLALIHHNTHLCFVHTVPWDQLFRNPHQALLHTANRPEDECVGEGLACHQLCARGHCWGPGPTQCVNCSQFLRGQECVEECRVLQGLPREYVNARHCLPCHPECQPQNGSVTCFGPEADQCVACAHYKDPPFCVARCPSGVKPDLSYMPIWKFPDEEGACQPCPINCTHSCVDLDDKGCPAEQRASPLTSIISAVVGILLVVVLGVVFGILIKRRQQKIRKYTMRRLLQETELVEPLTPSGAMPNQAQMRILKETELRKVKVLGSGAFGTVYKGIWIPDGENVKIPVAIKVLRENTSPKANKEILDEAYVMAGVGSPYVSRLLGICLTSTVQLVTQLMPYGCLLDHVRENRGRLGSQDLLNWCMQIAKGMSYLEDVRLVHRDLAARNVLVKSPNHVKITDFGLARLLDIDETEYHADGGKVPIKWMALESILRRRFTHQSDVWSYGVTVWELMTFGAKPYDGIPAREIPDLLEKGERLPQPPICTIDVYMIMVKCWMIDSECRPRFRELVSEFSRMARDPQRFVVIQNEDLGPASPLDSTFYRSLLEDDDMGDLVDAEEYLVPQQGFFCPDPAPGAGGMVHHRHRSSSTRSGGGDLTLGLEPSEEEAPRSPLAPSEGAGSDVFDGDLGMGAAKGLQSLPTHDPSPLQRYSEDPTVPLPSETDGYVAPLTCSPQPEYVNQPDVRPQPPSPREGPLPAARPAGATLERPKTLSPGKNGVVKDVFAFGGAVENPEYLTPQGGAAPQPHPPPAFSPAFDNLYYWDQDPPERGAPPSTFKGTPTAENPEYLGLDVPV
# [3] = reduced viability of SK-BR-3 breast cancer cells – cell-based, 24 h, human, pilot screen (AID 572;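 active = viability at or below 10% of carrier control in both of two separate runs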;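 note: compound exposure lasted between 18 and 24 h rather than exactly 24 h; 100% = carrier-treated control wells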); conditions: SK-BR-3 viability, CellTiter-Glo luminescence, at 10 µM, stronger effect = lower value
# [4] = HUVEC growth inhibition – cell-based, human, primary screen (AID 575;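 active = viability at or below 30% in both replicate assays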;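 note: 100% = median of untreated cell wells with 0.1% DMSO on each plate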); conditions: HUVEC proliferation, CellTiter-Glo luminescence, 72 h; at 10 µM; stronger effect = lower value
# Method in brief: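 Test system – primary HUVEC, no more than 12 passages · Dosing – one dose, 10 µM final, 0.1% DMSO · Times – 72 h treatment at 37 °C · Measured by – ATP-based CellTiter-Glo luminescent read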
# [5] = H69AR cell proliferation blockers – human, duplicate replicates, primary screen (AID 580); conditions: H69AR lung tumor cells viability, ATP luminescence, 72 h; at 10 µM; stronger effect = lower value;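 note: 100% = mean luminescence of untreated wells and 0% = no signal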
# [6] = MRP1 drug-resistance reversers in H69AR cells – cell-based, doxorubicin co-treatment, pilot screen (AID 601;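 active = viability loss from added drug above about 55%, and viability with drug at most 40%, in both replicates, limit read from the data, passing the limit was not always enough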); conditions: CellTiter-Glo, 72 h, at 10 µM; for differential viability (reversal): stronger effect = higher value
# [7] = yeast transport mutant growth inhibition pilot in 384-well plates, post-Golgi transport modulator project (AID 636; in the data active = inhibition above about 31%); conditions: absorbance 615 nm, about 18 h, stronger effect = higher value
# [8] = growth suppression of yeast trafficking mutant, preliminary HTS, modulators of trafficking downstream of Golgi apparatus project, 1536-format plate, OD 615 nm (AID 637; in the data active = inhibition above about 30%); conditions: yeast transport mutant growth, absorbance 615 nm, 18 h; stronger effect = higher value
# [9] = H69AR cells + 2 uM doxorubicin, measured here: viability with 2 uM doxorubicin, stronger effect = lower value
# [10] = H69AR cells, compound alone cytotoxicity
Compound,viability [1],Her2 level [2],viability [3],viability [4],viability [5],differential viability (reversal) ([6]; H69AR cells + 2 uM doxorubicin),"viability [6, 9]","viability [6, 10]",inhibition [7],inhibition [8]
CCOC(=O)CSc1nc2cc(C(=O)NCc3ccco3)ccc2c(=O)n1-c1ccc(F)cc1,86.5%,105% (inactive),86.5% (inactive),71.4% (inactive),87.5% (inactive),12% (inactive),75.6%,87.5%,-0.93% (inactive),12.8% (inactive)
CN1CCN(CCCNC(=O)C2CC(=O)N(C3CCCCC3)C2)CC1 (stereo not given),106%,90% (inactive),106% (inactive),88.8% (inactive),91.4% (inactive),-3.83% (inactive),95.2%,91.4%,-4.47% (inactive),3.06% (inactive)
Cc1ccc(-c2cc(C(=O)N3CCCC3)no2)cc1,93.5%,106% (inactive),93.5% (inactive),96% (inactive),95.1% (inactive),2% (inactive),93.1%,95.1%,-2.11% (inactive),-5.16% (inactive)
O=C(CN1C(=O)CSC1=O)Nc1ccc(N2CCOCC2)cc1,96.5%,122% (inactive),96.5% (inactive),88.1% (inactive),101% (inactive),5.88% (inactive),94.7%,101%,1.07% (inactive),16.4% (inactive)
COC(=O)c1onc(C(=O)c2ccccc2)c1C(=O)OC,104%,89.5% (inactive),104% (inactive),98.8% (inactive),97.1% (inactive),12.7% (inactive),84.4%,97.1%,-4.34% (inactive),3.71% (inactive)
CSC1=C(C#N)C(c2ccc(Cl)cc2)C2=C(CC(C)(C)CC2=O)N1 (stereo not given),102%,95% (inactive),102% (inactive),72.1% (inactive),66% (inactive),32.4% (inactive),33.6%,66%,-3.92% (inactive),-1.48% (inactive)
O=C(O)c1c(Cl)c(Cl)c(Cl)c(Cl)c1C(=O)N1CCOCC1,109%,90% (inactive),109% (inactive),106% (inactive),95.7% (inactive),2.91% (inactive),92.8%,95.7%,-5.97% (inactive),0.16% (inactive)
CC1=C(C#N)C(c2ccoc2)C(C(=O)OCc2ccccc2)=C(N)S1 (stereo not given),100%,88% (inactive),100% (inactive),99.5% (inactive),91.6% (inactive),-0.82% (inactive),92.4%,91.6%,-3.95% (inactive),0% (inactive)
CCn1c(=S)ccc2ccc(OC)cc21,88.5%,114% (inactive),88.5% (inactive),98.7% (inactive),101% (inactive),13.2% (inactive),87.6%,101%,-5.14% (inactive),-7.46% (inactive)
CCOC(=O)c1c(NC(=O)CSc2nc3c(c(=O)n(C)c(=O)n3C)n2C(C)C)sc(C)c1C,106%,94% (inactive),106% (inactive),91.4% (inactive),89.9% (inactive),-2.12% (inactive),92.1%,89.9%,-0.53% (inactive),-3.23% (inactive)
Cc1ccc(OCC(O)Cn2c(=N)n(CCN3CCCCC3)c3ccccc32)cc1 (stereo not given),79%,63% (inactive),79% (inactive),2.43% (active),18.6% (active),-3.16% (inactive),21.7%,18.6%,-4% (inactive),-0.33% (inactive)
N#CC1=C(N)OC(c2ccccc2)=C(C#N)C1c1ccc2c(c1)OCO2 (stereo not given),95%,108% (inactive),95% (inactive),85.5% (inactive),93.8% (inactive),13.3% (inactive),80.6%,93.8%,-0.13% (inactive),100% (active)
COC(=O)C1=C(C)NC(C)=C(C(=O)OC)C1c1cc2cc(C)ccc2[nH]c1=O,103%,66% (inactive),103% (inactive),84.6% (inactive),79.4% (inactive),6.74% (inactive),72.6%,79.4%,-3.29% (inactive),3.45% (inactive)
Cn1c(=O)[nH]c2cc3ccccc3cc21,118%,94% (inactive),118% (inactive),26.6% (active),95.6% (inactive),16.5% (inactive),79.1%,95.6%,-6.05% (inactive),-0.73% (inactive)
Cc1ccc(C(=O)CCC2CCCC2=O)cc1 (stereo not given),90.5%,102% (inactive),90.5% (inactive),111% (inactive),89% (inactive),0.57% (inactive),88.4%,89%,-4.73% (inactive),-2.67% (inactive)
